Data reported in ChEMBL document CHEMBL1795285, “Facile fabrication of promising protein tyrosine phosphatase (PTP) inhibitor entities based on 'clicked' serine/threonine-monosaccharide hybrids” (Bioorg Med Chem, 2011).

These compounds were tested on HCT-116 (assay: Cytotoxicity against human HCT116 cells after 72 hrs by MTT assay). Settings: HCT-116, 72 h.
Assay type: functional, cell-based
Procedure, shortened: (§1)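 Cells seeded at 2000/well and held 24 h at 37 °C, 5% CO2 before treatment. After a 3 h MTT incubation, medium was replaced by DMSO. Absorbance read at 550 nm against a 690 nm reference, with OD taken as proportional to viable cell number.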

Compound	IC50
CO[C@H]1O[C@H](Cn2cc(COC[C@H](NC(=O)OC(C)(C)C)C(=O)O)nn2)[C@H](OCc2ccccc2)[C@H](OCc2ccccc2)[C@H]1OCc1ccccc1	> 120 µM
CO[C@H]1O[C@H](Cn2cc(CO[C@@H](C)[C@H](NC(=O)OC(C)(C)C)C(=O)O)nn2)[C@@H](OCc2ccccc2)[C@H](OCc2ccccc2)[C@@H]1OCc1ccccc1	32.2 µM

What follows are compounds tested against T1, M-phase inducer phosphatase 2 (Homo sapiens, UniProt P30305) (assay: Inhibition of human Cdc25B). Settings: not given.
T1 sequence (P30305 whole entry): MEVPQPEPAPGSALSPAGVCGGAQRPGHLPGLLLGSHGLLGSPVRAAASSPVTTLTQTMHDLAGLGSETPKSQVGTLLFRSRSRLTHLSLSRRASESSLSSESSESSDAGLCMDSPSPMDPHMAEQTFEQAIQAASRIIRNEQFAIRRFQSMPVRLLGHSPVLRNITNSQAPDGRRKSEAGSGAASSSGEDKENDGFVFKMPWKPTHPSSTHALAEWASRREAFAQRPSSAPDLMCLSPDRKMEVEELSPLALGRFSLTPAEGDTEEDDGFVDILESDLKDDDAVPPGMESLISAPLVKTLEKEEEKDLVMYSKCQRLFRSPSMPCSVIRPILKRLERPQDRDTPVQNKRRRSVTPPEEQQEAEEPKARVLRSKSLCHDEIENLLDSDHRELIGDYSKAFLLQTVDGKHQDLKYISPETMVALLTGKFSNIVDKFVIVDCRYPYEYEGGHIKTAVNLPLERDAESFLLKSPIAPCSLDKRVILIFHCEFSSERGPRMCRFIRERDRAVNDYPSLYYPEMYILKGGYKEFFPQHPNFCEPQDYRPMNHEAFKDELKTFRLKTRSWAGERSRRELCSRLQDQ

IC50	Compound
20.6 µM	CO[C@H]1O[C@H](Cn2cc(COC[C@H](NC(=O)OC(C)(C)C)C(=O)O)nn2)[C@H](OCc2ccccc2)[C@H](OCc2ccccc2)[C@H]1OCc1ccccc1
12.2 µM	CO[C@H]1O[C@H](Cn2cc(CO[C@@H](C)[C@H](NC(=O)OC(C)(C)C)C(=O)O)nn2)[C@@H](OCc2ccccc2)[C@H](OCc2ccccc2)[C@@H]1OCc1ccccc1

What follows are compounds tested against T2, M-phase inducer phosphatase 1 (Homo sapiens, UniProt P30304) (assay: Inhibition of human CDC25A). Settings: not given.
T2 sequence (P30304 whole entry): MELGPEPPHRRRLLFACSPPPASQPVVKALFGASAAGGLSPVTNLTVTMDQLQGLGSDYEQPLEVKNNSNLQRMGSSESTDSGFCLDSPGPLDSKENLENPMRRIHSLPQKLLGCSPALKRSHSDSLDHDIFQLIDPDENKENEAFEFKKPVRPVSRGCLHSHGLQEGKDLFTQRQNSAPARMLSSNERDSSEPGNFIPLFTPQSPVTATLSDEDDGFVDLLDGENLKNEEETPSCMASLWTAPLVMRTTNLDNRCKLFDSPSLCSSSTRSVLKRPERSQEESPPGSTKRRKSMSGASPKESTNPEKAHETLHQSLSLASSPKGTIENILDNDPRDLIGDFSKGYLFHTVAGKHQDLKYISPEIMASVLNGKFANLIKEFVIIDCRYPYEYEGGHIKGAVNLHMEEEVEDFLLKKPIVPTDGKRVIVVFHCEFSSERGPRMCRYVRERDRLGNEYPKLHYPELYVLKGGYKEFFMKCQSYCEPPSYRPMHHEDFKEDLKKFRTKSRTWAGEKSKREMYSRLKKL

IC50	Compound
> 120 µM	CO[C@H]1O[C@H](Cn2cc(COC[C@H](NC(=O)OC(C)(C)C)C(=O)O)nn2)[C@H](OCc2ccccc2)[C@H](OCc2ccccc2)[C@H]1OCc1ccccc1
51.6 µM	CO[C@H]1O[C@H](Cn2cc(CO[C@@H](C)[C@H](NC(=O)OC(C)(C)C)C(=O)O)nn2)[C@@H](OCc2ccccc2)[C@H](OCc2ccccc2)[C@@H]1OCc1ccccc1

Each compound was assayed against T3, Tyrosine-protein phosphatase non-receptor type 11 (Homo sapiens, UniProt Q06124) (assay: Inhibition of SHP2). Settings: not given.
T3 sequence (Q06124 whole entry): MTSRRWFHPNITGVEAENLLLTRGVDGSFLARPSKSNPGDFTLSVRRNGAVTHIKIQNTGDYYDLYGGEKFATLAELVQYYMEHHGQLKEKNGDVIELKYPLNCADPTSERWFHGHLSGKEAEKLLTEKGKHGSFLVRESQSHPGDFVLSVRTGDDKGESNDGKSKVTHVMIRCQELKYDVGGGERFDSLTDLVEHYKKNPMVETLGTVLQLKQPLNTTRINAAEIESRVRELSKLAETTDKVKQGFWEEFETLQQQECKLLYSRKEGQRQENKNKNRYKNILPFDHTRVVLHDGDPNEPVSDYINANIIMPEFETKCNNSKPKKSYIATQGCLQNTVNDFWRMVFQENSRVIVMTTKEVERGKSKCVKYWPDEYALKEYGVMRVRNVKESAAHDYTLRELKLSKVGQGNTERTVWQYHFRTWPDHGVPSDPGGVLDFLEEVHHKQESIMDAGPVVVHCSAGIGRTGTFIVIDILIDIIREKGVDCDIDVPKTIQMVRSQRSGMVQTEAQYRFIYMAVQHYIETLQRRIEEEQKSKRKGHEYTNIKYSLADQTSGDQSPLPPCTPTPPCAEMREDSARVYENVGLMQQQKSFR

IC50	Compound
> 120 µM	CO[C@H]1O[C@H](Cn2cc(COC[C@H](NC(=O)OC(C)(C)C)C(=O)O)nn2)[C@H](OCc2ccccc2)[C@H](OCc2ccccc2)[C@H]1OCc1ccccc1
> 120 µM	CO[C@H]1O[C@H](Cn2cc(CO[C@@H](C)[C@H](NC(=O)OC(C)(C)C)C(=O)O)nn2)[C@@H](OCc2ccccc2)[C@H](OCc2ccccc2)[C@@H]1OCc1ccccc1

Each compound was assayed against Tyrosine-protein phosphatase non-receptor type 6 (Homo sapiens, UniProt P29350) (assay: Inhibition of SHP1). Settings: not given.
Tyrosine-protein phosphatase non-receptor type 6, sequence (P29350 whole entry): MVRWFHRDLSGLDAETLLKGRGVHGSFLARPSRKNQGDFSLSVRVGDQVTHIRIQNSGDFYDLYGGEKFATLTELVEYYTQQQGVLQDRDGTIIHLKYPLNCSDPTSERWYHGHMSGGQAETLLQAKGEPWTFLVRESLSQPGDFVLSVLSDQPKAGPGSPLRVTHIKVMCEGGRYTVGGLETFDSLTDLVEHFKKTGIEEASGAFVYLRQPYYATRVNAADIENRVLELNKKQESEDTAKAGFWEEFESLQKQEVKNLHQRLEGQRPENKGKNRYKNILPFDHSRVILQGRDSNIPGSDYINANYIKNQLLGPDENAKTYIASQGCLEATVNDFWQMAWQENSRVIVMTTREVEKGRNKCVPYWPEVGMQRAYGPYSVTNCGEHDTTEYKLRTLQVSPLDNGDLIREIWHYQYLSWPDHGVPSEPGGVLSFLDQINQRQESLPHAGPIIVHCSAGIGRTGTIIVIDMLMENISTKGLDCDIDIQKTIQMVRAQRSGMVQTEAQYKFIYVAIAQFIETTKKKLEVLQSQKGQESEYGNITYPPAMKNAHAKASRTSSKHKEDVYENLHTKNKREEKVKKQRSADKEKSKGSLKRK

IC50	Compound
> 120 µM	CO[C@H]1O[C@H](Cn2cc(COC[C@H](NC(=O)OC(C)(C)C)C(=O)O)nn2)[C@H](OCc2ccccc2)[C@H](OCc2ccccc2)[C@H]1OCc1ccccc1
> 120 µM	CO[C@H]1O[C@H](Cn2cc(CO[C@@H](C)[C@H](NC(=O)OC(C)(C)C)C(=O)O)nn2)[C@@H](OCc2ccccc2)[C@H](OCc2ccccc2)[C@@H]1OCc1ccccc1

Each compound was assayed against T4, Tyrosine-protein phosphatase non-receptor type 1 (Homo sapiens, UniProt P18031) (assay: Inhibition of human recombinant […] catalytic domain using pNPP substrate). Settings: not given.
T4 sequence (P18031 whole entry): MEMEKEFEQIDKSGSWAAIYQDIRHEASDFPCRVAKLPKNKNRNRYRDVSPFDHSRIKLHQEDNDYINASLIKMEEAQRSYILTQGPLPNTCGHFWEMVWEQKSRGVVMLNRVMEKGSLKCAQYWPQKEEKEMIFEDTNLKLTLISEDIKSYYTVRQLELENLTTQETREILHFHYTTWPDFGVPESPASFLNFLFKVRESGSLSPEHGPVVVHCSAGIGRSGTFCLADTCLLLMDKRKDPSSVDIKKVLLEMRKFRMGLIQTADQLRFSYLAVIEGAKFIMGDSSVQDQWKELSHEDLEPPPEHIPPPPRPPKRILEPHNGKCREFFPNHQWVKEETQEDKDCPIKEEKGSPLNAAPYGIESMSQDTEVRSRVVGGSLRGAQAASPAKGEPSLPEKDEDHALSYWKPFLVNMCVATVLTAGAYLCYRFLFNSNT
Procedure, shortened: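 Recombinant human PTP1B catalytic domain (30 nM) with 2 mM pNPP in 50 mM MOPS, pH 6.5, at 30 °C. Inhibitor diluted around the estimated IC50. Initial rate taken from the early linear part of the 405 nm trace over 2 min. IC50 from nonlinear fit of % inhibition vs [I] with a Hill-coefficient equation. Means of three experiments.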

IC50	Compound
20.9 µM	CO[C@H]1O[C@H](Cn2cc(COC[C@H](NC(=O)OC(C)(C)C)C(=O)O)nn2)[C@H](OCc2ccccc2)[C@H](OCc2ccccc2)[C@H]1OCc1ccccc1
26 µM	CO[C@H]1O[C@H](Cn2cc(CO[C@@H](C)[C@H](NC(=O)OC(C)(C)C)C(=O)O)nn2)[C@@H](OCc2ccccc2)[C@H](OCc2ccccc2)[C@@H]1OCc1ccccc1

What follows are compounds tested against Receptor-type tyrosine-protein phosphatase F (Homo sapiens, UniProt P10586) (assay: Inhibition of human LAR). Settings: not given.
Receptor-type tyrosine-protein phosphatase F, sequence (P10586 whole entry): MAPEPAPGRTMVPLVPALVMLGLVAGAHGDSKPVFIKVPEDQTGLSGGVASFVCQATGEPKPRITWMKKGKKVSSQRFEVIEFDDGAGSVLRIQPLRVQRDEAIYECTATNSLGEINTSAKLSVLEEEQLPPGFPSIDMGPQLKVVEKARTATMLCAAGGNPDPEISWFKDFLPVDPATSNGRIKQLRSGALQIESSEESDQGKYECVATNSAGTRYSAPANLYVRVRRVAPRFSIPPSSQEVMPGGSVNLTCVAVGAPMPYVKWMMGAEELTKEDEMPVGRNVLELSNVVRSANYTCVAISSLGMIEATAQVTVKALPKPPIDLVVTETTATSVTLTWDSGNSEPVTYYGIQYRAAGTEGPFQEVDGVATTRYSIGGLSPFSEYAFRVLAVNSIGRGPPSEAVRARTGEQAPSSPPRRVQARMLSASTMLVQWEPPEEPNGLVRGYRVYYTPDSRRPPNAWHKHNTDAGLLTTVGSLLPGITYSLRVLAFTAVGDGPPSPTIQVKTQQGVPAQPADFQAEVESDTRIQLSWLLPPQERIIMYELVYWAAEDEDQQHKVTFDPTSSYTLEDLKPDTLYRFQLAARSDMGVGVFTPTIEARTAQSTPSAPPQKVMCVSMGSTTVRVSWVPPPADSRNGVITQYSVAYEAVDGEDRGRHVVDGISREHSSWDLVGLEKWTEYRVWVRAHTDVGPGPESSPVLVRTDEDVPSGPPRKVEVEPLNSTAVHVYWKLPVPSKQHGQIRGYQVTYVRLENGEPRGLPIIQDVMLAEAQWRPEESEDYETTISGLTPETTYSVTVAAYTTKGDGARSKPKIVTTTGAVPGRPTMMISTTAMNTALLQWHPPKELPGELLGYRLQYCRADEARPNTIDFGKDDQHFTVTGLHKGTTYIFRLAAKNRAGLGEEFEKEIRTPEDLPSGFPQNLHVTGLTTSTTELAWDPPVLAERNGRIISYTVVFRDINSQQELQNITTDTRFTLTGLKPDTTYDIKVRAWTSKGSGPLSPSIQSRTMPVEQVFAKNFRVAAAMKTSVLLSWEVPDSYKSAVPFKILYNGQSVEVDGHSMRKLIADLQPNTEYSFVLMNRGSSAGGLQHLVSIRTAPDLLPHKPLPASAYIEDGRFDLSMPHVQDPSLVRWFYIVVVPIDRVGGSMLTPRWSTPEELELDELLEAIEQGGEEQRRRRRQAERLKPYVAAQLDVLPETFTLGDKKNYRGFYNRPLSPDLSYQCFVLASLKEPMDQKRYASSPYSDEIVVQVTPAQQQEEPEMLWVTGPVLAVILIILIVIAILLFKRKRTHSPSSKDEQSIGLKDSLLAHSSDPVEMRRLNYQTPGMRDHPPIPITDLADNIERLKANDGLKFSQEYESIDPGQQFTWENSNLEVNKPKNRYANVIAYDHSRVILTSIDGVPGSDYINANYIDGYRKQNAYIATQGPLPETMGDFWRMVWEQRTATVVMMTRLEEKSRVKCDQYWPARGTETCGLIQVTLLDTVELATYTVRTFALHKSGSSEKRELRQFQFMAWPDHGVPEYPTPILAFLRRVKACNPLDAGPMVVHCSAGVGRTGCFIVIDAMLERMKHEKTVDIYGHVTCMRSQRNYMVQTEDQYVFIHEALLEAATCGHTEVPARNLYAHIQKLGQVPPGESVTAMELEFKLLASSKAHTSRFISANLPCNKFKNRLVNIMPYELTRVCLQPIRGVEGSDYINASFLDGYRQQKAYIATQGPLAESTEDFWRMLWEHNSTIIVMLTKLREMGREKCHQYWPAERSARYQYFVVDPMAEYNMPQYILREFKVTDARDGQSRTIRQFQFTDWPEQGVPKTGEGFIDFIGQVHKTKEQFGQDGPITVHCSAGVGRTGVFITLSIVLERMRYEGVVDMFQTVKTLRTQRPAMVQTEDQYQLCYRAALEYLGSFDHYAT

IC50	Compound
> 120 µM	CO[C@H]1O[C@H](Cn2cc(COC[C@H](NC(=O)OC(C)(C)C)C(=O)O)nn2)[C@H](OCc2ccccc2)[C@H](OCc2ccccc2)[C@H]1OCc1ccccc1
> 120 µM	CO[C@H]1O[C@H](Cn2cc(CO[C@@H](C)[C@H](NC(=O)OC(C)(C)C)C(=O)O)nn2)[C@@H](OCc2ccccc2)[C@H](OCc2ccccc2)[C@@H]1OCc1ccccc1

Each compound was assayed on HeLa (assay: Cytotoxicity against human HeLa cells after 72 hrs by MTT assay). Settings: not given.
Assay type: functional, cell-based
Procedure, shortened: as §1

Compound	IC50
CO[C@H]1O[C@H](Cn2cc(COC[C@H](NC(=O)OC(C)(C)C)C(=O)O)nn2)[C@H](OCc2ccccc2)[C@H](OCc2ccccc2)[C@H]1OCc1ccccc1	> 120 µM
CO[C@H]1O[C@H](Cn2cc(CO[C@@H](C)[C@H](NC(=O)OC(C)(C)C)C(=O)O)nn2)[C@@H](OCc2ccccc2)[C@H](OCc2ccccc2)[C@@H]1OCc1ccccc1	53.7 µM

What follows are compounds tested against T5, Tyrosine-protein phosphatase non-receptor type 2 (Homo sapiens, UniProt P17706) (assay: Inhibition of TCPTP). Settings: not given.
T5 sequence (P17706 whole entry): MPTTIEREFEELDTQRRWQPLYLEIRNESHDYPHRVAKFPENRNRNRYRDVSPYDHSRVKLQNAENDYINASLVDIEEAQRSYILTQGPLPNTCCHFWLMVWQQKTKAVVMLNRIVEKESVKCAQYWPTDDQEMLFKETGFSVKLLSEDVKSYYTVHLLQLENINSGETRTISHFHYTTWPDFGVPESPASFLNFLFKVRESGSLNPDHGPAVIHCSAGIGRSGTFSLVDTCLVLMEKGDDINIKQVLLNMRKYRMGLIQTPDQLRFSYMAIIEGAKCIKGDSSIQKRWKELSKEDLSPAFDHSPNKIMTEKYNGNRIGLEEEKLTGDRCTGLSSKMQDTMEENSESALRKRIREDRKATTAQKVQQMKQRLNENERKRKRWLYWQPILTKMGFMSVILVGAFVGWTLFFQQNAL

IC50	Compound
54.9 µM	CO[C@H]1O[C@H](Cn2cc(COC[C@H](NC(=O)OC(C)(C)C)C(=O)O)nn2)[C@H](OCc2ccccc2)[C@H](OCc2ccccc2)[C@H]1OCc1ccccc1
105 µM	CO[C@H]1O[C@H](Cn2cc(CO[C@@H](C)[C@H](NC(=O)OC(C)(C)C)C(=O)O)nn2)[C@@H](OCc2ccccc2)[C@H](OCc2ccccc2)[C@@H]1OCc1ccccc1

What follows are compounds tested on A549 (assay: Cytotoxicity against human A549 cells after 72 hrs by MTT assay). Settings: A549, 72 h.
Assay type: functional, cell-based
Procedure, shortened: as §1

Compound	IC50
CO[C@H]1O[C@H](Cn2cc(COC[C@H](NC(=O)OC(C)(C)C)C(=O)O)nn2)[C@H](OCc2ccccc2)[C@H](OCc2ccccc2)[C@H]1OCc1ccccc1	> 120 µM
CO[C@H]1O[C@H](Cn2cc(CO[C@@H](C)[C@H](NC(=O)OC(C)(C)C)C(=O)O)nn2)[C@@H](OCc2ccccc2)[C@H](OCc2ccccc2)[C@@H]1OCc1ccccc1	57.2 µM
